ChEMBL document CHEMBL1275592, “AmpN-AmpG operon is essential for expression of L1 and L2 beta-lactamases in Stenotrophomonas maltophilia” (2010)
Converted amounts (≈) assume the structure as drawn.

What was measured:
[1] = biological target: T1, Catechol 2,3-dioxygenase (Stenotrophomonas maltophilia) (UniProt A7LB47); experiment: Induction of catechol 2,3-dioxygenase activity in Stenotrophomonas maltophilia KJ harboring pRKF2 plasmid at 20 ug/ml
T1 sequence (whole entry): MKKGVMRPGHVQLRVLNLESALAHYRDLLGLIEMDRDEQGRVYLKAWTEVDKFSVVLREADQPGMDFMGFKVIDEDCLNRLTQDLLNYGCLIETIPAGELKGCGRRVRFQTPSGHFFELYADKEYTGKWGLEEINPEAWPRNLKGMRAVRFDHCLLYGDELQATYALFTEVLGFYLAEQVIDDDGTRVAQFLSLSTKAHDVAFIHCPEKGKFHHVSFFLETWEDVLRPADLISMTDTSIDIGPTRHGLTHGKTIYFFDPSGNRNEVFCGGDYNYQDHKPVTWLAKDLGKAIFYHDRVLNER
Procedure, shortened: (§1)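 C23O (xylE product) activity assayed in intact cells, with cefuroxime 20 μg/ml as inducer. Rate calculated with extinction coefficient 44,000 M−1 cm−1. One unit (Uc) converts 1 nmol substrate/min. Specific activity given as Uc/OD450. Plasmids were introduced into S. maltophilia by conjugation and confirmed by colony PCR.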

[2] = test system: Stenotrophomonas maltophilia; experiment: Antimicrobial activity against Stenotrophomonas maltophilia KJN1 harboring ampN with xylE-Gmomega cassette insertion by agar dilution method; assay type: functional
Procedure, shortened: (§2)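 MICs were determined in triplicate by standard 2-fold serial agar dilution, following CLSI guidelines.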

[3] = test system: Stenotrophomonas maltophilia; experiment: Induction of beta-lactamase activity in ampN deficient Stenotrophomonas maltophilia KJ harboring ampG gene with xylE-Gmomega cassette insertion at 20 ug/ml
Procedure, shortened: (§3)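 Cells were induced with cefuroxime at 20 μg/ml. β-Lactamase activity was measured as nitrocefin hydrolysis at 486 nm, using ε 20,500 M−1 cm−1. Specific activity is nmol nitrocefin hydrolysed/min/mg protein. Protein was measured by dye-binding assay against a BSA standard. Basal and induced activities are both reported.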

[4] = biological target: T1, Catechol 2,3-dioxygenase (Stenotrophomonas maltophilia); experiment: Induction of catechol 2,3-dioxygenase activity in Stenotrophomonas maltophilia KJ harboring pRKF5 plasmid at 20 ug/ml; procedure, shortened: as §1
[5] = test system: Stenotrophomonas maltophilia; experiment: Antimicrobial activity against Stenotrophomonas maltophilia KJN2 harboring pRK415 plasmid and ampN with xylE-Gmomega cassette insertion by agar dilution method; assay type: functional; procedure, shortened: as §2
[6] = biological target: T1, Catechol 2,3-dioxygenase (Stenotrophomonas maltophilia); experiment: Induction of catechol 2,3-dioxygenase activity in ampN deficient Stenotrophomonas maltophilia KJ harboring pRK415 and ampG gene with xylE-Gmomega cassette insertion at 20 ug/ml; procedure, shortened: as §1
[7] = biological target: T1, Catechol 2,3-dioxygenase (Stenotrophomonas maltophilia); experiment: Induction of catechol 2,3-dioxygenase activity in ampN deficient Stenotrophomonas maltophilia KJ harboring pRK-G and ampG gene with xylE-Gmomega cassette insertion at 20 ug/ml; procedure, shortened: as §1
[8] = test system: Stenotrophomonas maltophilia; experiment: Induction of beta lactamase activity in Stenotrophomonas maltophilia KJN2 harboring pRK415 and ampN with xylE-Gmomega cassette insertion at 20 ug/ml; procedure, shortened: as §3
[9] = test system: Stenotrophomonas maltophilia; experiment: Induction of beta-lactamase activity in Stenotrophomonas maltophilia KJN2 harboring ampN with xylE-Gmomega cassette insertion at 20 ug/ml; procedure, shortened: as §3
[10] = test system: Stenotrophomonas maltophilia; experiment: Induction of beta lactamase activity in Stenotrophomonas maltophilia KJN2 harboring pRK-G and ampN with xylE-Gmomega cassette insertion at 20 ug/ml; procedure, shortened: as §3
[11] = biological target: T1, Catechol 2,3-dioxygenase (Stenotrophomonas maltophilia); experiment: Induction of catechol 2,3-dioxygenase activity in Stenotrophomonas maltophilia KJG harboring ampG with xylE-Gmomega cassette insertion at 20 ug/ml; procedure, shortened: as §1
[12] = biological target: T1, Catechol 2,3-dioxygenase (Stenotrophomonas maltophilia); experiment: Induction of catechol 2,3-dioxygenase activity in Stenotrophomonas maltophilia KJN2 harboring ampN with xylE-Gmomega cassette insertion at 20 ug/ml; procedure, shortened: as §1
[13] = test system: Stenotrophomonas maltophilia; experiment: Induction of beta lactamase activity in Stenotrophomonas maltophilia KJN2 harboring pRK-EcG and ampN with xylE-Gmomega cassette insertion at 20 ug/ml; procedure, shortened: as §3
[14] = test system: Stenotrophomonas maltophilia; experiment: Induction of beta-lactamase activity in Stenotrophomonas maltophilia KJN1 harboring ampN with xylE-Gmomega cassette insertion at 20 ug/ml; procedure, shortened: as §3
[15] = test system: Stenotrophomonas maltophilia; experiment: Induction of beta-lactamase activity in Stenotrophomonas maltophilia KJ harboring pRK-NG plasmid at 20 ug/ml; procedure, shortened: as §3
[16] = test system: Stenotrophomonas maltophilia; experiment: Antimicrobial activity against Stenotrophomonas maltophilia KJ by agar dilution method; assay type: functional; procedure, shortened: as §2
[17] = test system: Stenotrophomonas maltophilia; experiment: Antimicrobial activity against Stenotrophomonas maltophilia KJN2 harboring pRK-NG plasmid and ampN with xylE-Gmomega cassette insertion by agar dilution method; assay type: functional; procedure, shortened: as §2
[18] = biological target: T1, Catechol 2,3-dioxygenase (Stenotrophomonas maltophilia); experiment: Induction of catechol 2,3-dioxygenase activity in Stenotrophomonas maltophilia KJN1 harboring ampN with xylE-Gmomega cassette insertion at 20 ug/ml; procedure, shortened: as §1
[19] = biological target: T1, Catechol 2,3-dioxygenase (Stenotrophomonas maltophilia); experiment: Induction of catechol 2,3-dioxygenase activity in ampN deficient Stenotrophomonas maltophilia KJ harboring pRK-NG and ampG gene with xylE-Gmomega cassette insertion at 20 ug/ml; procedure, shortened: as §1
[20] = test system: Stenotrophomonas maltophilia; experiment: Antimicrobial activity against Stenotrophomonas maltophilia KJN2 harboring pRK-G plasmid and ampN with xylE-Gmomega cassette insertion by agar dilution method; assay type: functional; procedure, shortened: as §2
[21] = test system: Stenotrophomonas maltophilia; experiment: Induction of beta-lactamase activity in Stenotrophomonas maltophilia KJG harboring ampG with xylE-Gmomega cassette insertion at 20 ug/ml; procedure, shortened: as §3
[22] = biological target: T1, Catechol 2,3-dioxygenase (Stenotrophomonas maltophilia); experiment: Induction of catechol 2,3-dioxygenase activity in ampN deficient Stenotrophomonas maltophilia KJ harboring ampG gene with xylE-Gmomega cassette insertion at 20 ug/ml; procedure, shortened: as §1
[23] = biological target: T1, Catechol 2,3-dioxygenase (Stenotrophomonas maltophilia); experiment: Induction of catechol 2,3-dioxygenase activity in Stenotrophomonas maltophilia KJ harboring pRKF6 plasmid at 20 ug/ml; procedure, shortened: as §1
[24] = test system: Stenotrophomonas maltophilia; experiment: Induction of beta-lactamase activity in ampN deficient Stenotrophomonas maltophilia KJ at 20 ug/ml; procedure, shortened: as §3
[25] = biological target: T1, Catechol 2,3-dioxygenase (Stenotrophomonas maltophilia); experiment: Induction of catechol 2,3-dioxygenase activity in Stenotrophomonas maltophilia KJ harboring pRKF3 plasmid at 20 ug/ml; procedure, shortened: as §1
[26] = test system: Stenotrophomonas maltophilia; experiment: Antimicrobial activity against ampN deficient Stenotrophomonas maltophilia KJ harboring ampG with xylE-Gmomega cassette insertion by agar dilution method; assay type: functional; procedure, shortened: as §2
[27] = biological target: T1, Catechol 2,3-dioxygenase (Stenotrophomonas maltophilia); experiment: Induction of catechol 2,3-dioxygenase activity in Stenotrophomonas maltophilia KJ harboring pRK415 plasmid at 20 ug/ml; procedure, shortened: as §1
[28] = test system: Stenotrophomonas maltophilia; experiment: Antimicrobial activity against ampN deficient Stenotrophomonas maltophilia KJ by agar dilution method; assay type: functional; procedure, shortened: as §2
[29] = test system: Stenotrophomonas maltophilia; experiment: Antimicrobial activity against Stenotrophomonas maltophilia KJG harboring ampG with xylE-Gmomega cassette insertion by agar dilution method; assay type: functional; procedure, shortened: as §2
[30] = test system: Stenotrophomonas maltophilia; experiment: Antimicrobial activity against Stenotrophomonas maltophilia KJN2 harboring pRK-EcG plasmid and ampN with xylE-Gmomega cassette insertion by agar dilution method; assay type: functional; procedure, shortened: as §2
[31] = test system: Stenotrophomonas maltophilia; experiment: Induction of beta-lactamase activity in Stenotrophomonas maltophilia KJ harboring pRK415 plasmid at 20 ug/ml; procedure, shortened: as §3
[32] = biological target: T1, Catechol 2,3-dioxygenase (Stenotrophomonas maltophilia); experiment: Induction of catechol 2,3-dioxygenase activity in Stenotrophomonas maltophilia KJ harboring pRKF1 plasmid at 20 ug/ml; procedure, shortened: as §1
[33] = test system: Stenotrophomonas maltophilia; experiment: Induction of beta lactamase activity in Stenotrophomonas maltophilia KJN2 harboring pRK-NG and ampN with xylE-Gmomega cassette insertion at 20 ug/ml; procedure, shortened: as §3
[34] = biological target: T1, Catechol 2,3-dioxygenase (Stenotrophomonas maltophilia); experiment: Induction of catechol 2,3-dioxygenase activity in Stenotrophomonas maltophilia KJ harboring pRKF4 plasmid at 20 ug/ml; procedure, shortened: as §1
[35] = biological target: T1, Catechol 2,3-dioxygenase (Stenotrophomonas maltophilia); experiment: Induction of catechol 2,3-dioxygenase activity in ampN deficient Stenotrophomonas maltophilia KJ harboring pRK-N and ampG gene with xylE-Gmomega cassette insertion at 20 ug/ml; procedure, shortened: as §1
[36] = test system: Stenotrophomonas maltophilia; experiment: Induction of beta-lactamase activity in Stenotrophomonas maltophilia KJ at 20 ug/ml
Procedure, shortened: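 Cefuroxime 20 μg/ml added as inducer. β-lactamase activity read by nitrocefin hydrolysis at 486 nm (ε 20,500 M−1 cm−1). Specific activity given as nmol nitrocefin hydrolyzed/min/mg protein. Protein measured by Bio-Rad assay against a BSA standard. L1 versus L2 split by the modified nitrocefin-EDTA method.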

[37] = test system: Stenotrophomonas maltophilia; experiment: Antimicrobial activity against Stenotrophomonas maltophilia KJN2 harboring ampN with xylE-Gmomega cassette insertion by agar dilution method; assay type: functional; procedure, shortened: as §2

CO/N=C(\C(=O)N[C@@H]1C(=O)N2C(C(=O)O)=C(COC(N)=O)CS[C@H]12)c1ccco1 [CEFUROXIME] was tested, and the Activity (nmol/min/OD450) [1] was 50, the MIC [2] was 32 µg/mL (≈ 75.4 µM) and the Activity [3] was 3 U/mg. It also gave an Activity (nmol/min/OD450) [4] of 6, an MIC [5] of 32 µg/mL (≈ 75.4 µM) and an Activity (nmol/min/OD450) [6] of 5. It also gave an Activity (nmol/min/OD450) [7] of 4, an Activity [8] of 18 U/mg and an Activity [9] of 5 U/mg. For the same compound, the Activity [10] was 12 U/mg, the Activity (nmol/min/OD450) [11] was 41 and the Activity (nmol/min/OD450) [12] was 39. The Activity [13] was 882 U/mg, the Activity [14] was 5 U/mg and the Activity [15] was 1620 U/mg. For the same compound, the MIC [16] was greater than 1020 µg/mL, the MIC [17] was greater than 1020 µg/mL and the Activity (nmol/min/OD450) [18] was 4. It also gave an Activity (nmol/min/OD450) [19] of 5, an MIC [20] of 64 µg/mL (≈ 151 µM) and an Activity [21] of 6 U/mg. For the same compound, the Activity (nmol/min/OD450) [22] was 4, the Activity (nmol/min/OD450) [23] was 8 and the Activity [24] was 6 U/mg. It also gave an Activity (nmol/min/OD450) [25] of 6, an MIC [26] of 32 µg/mL (≈ 75.4 µM) and an Activity (nmol/min/OD450) [27] of 0. It also gave an MIC [28] of 32 µg/mL (≈ 75.4 µM), an MIC [29] of 32 µg/mL (≈ 75.4 µM) and an MIC [30] greater than 1020 µg/mL. It also gave an Activity [31] of 1740 U/mg, an Activity (nmol/min/OD450) [32] of 6 and an Activity [33] of 1450 U/mg. For the same compound, the Activity (nmol/min/OD450) [34] was 45, the Activity (nmol/min/OD450) [35] was 5 and the Activity [36] was 1520 U/mg. It also gave an MIC [37] of 32 µg/mL (≈ 75.4 µM).
